The values below come from ChEMBL document CHEMBL3877247, “Identification of an indol-based derivative as potent and selective varicella zoster virus (VZV) inhibitor” (Eur J Med Chem, 2016).

Bounds are passed on as bounds.

The test system of data set [1] is Human alphaherpesvirus 3. Briefly: Antiviral activity against thymidine Kinase expressing Varicella-Zoster virus OKA infected in HEL cells assessed as inhibition of virus plaque formation. Format: functional, cell-based. The following applies: Human alphaherpesvirus 3, OKA. The procedure, abridged: (§1)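 Confluent HEL cell monolayers were infected with 20 PFU of VZV and incubated with varying compound concentrations. Plaques were scored once plaque formation was complete in untreated infected controls.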

The subject of data set [2] is Human alphaherpesvirus 3. In words: Antiviral activity against thymidine kinase deficient Varicella-Zoster virus 07-1 infected in HEL cells assessed as inhibition of virus plaque formation. To be noted: Human alphaherpesvirus 3, 07-1, HEL. Format: functional, cell-based. The method, boiled down: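 Confluent HEL fibroblast monolayers were infected with 20 PFU of TK⁻ VZV strain 07-1 and incubated with varying compound concentrations. Plaques were recorded once plaque formation reached completion in untreated infected controls.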

Data set [3] can be described thus: Cytotoxicity against HEL cells assessed as growth inhibition after 3 days by coulter counter method. It is filed as toxicity, cell-based. To be noted: human; for CC50: hel, 72 h; for CC50 at 72 h: HEL cells. The method, boiled down:
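HEL cells were seeded at 5×10^3 cells/well and allowed to grow for 24 h. Medium with varying compound concentrations was then added, and cells were incubated for 3 days at 37 °C before counting with a Coulter counter.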

The test system of data set [4] is Human betaherpesvirus 5. In words: Antiviral activity against Human cytomegalovirus AD169 infected in HEL cells assessed as inhibition of virus plaque formation. It is filed as functional, cell-based. To be noted: Human betaherpesvirus 5, AD169, HEL.
The test system of data set [5] is Human betaherpesvirus 5. Briefly: Antiviral activity against Human cytomegalovirus Davis infected in HEL cells assessed as inhibition of virus plaque formation. The following applies: Human betaherpesvirus 5, Davis. Format: functional, cell-based.
The test system of data set [6] is Human alphaherpesvirus 1. Briefly: Antiviral activity against Herpes simplex virus 1 KOS infected in HEL cells assessed as inhibition of virus plaque formation. Format: functional, cell-based. To be noted: Human alphaherpesvirus 1, KOS.
The test system of data set [7] is Human alphaherpesvirus 1. Briefly: Antiviral activity against thymidine kinase-deficient acyclovir-resistant Herpes simplex virus 1 KOS infected in HEL cells assessed as inhibition of virus plaque formation. It is filed as functional, cell-based. The following applies: Human alphaherpesvirus 1, KOS.
The subject of data set [8] is Human alphaherpesvirus 2. Briefly: Antiviral activity against Herpes simplex virus 2 G infected in HEL cells assessed as inhibition of virus plaque formation. Format: functional, cell-based. The following applies: Human alphaherpesvirus 2, strain G.
The nature of data set [9]: Cytotoxicity against HEL cells assessed as alteration of cell morphology after 3 days by microscopic method. It is filed as toxicity, cell-based. The following applies: human. The procedure, abridged:
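HEL cultures were exposed to compound at varying concentrations. Cytotoxicity was recorded as the minimum cytotoxic concentration, the lowest concentration giving a microscopically detectable alteration of cell morphology.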

The subject of data set [10] is Human alphaherpesvirus 3. Briefly: Antiviral activity against thymidine kinase deficient Varicella-Zoster virus YS-R infected in HEL cells assessed as inhibition of virus plaque formation. The following applies: Human alphaherpesvirus 3, YS-R. It is filed as functional, cell-based. The procedure, abridged: as §1

What is called EC50 is the concentration needed to bring the measured effect to its halfway point. As a reminder, the CC50 is the concentration giving 50% cytotoxicity. Consider `Cn1cc(CCNCc2ccc(Cl)cc2)c2ccccc21`, for which the concentration giving a half-maximal response (EC50) in data set [1] was above 4 µM; in [2], above 4 µM; in data set [4], above 20 µM; in data set [5], above 20 µM; in [6], above 20 µM; in [7], above 20 µM. Besides, the EC50 in data set [8] is above 20 µM. Moreover, the CC50 in [3] turned out to be 22 µM. In addition, the MCC at 72 h in data set [9] was determined as 20 µM.
As for `COc1ccc(CNCCc2cn(C)c3ccccc23)cc1`, the EC50 in data set [1], in data set [2], in data set [4], in data set [5], in data set [6] and in data set [7] was above 20 µM each time. In data set [8], the EC50 is above 20 µM. The CC50 in data set [3] stood at 28 µM. The MCC at 72 h in data set [9] came to 100 µM.
On to `Cn1cc(CCNCCc2ccc(-c3ccccc3)cc2)c2ccccc21`, for which the EC50 in [2] is above 4 µM; in [4] it was above 4 µM; in data set [5], above 4 µM; in [6], above 100 µM; in data set [7], above 100 µM; in data set [8], above 100 µM. For the same compound, in data set [3], the CC50 worked out at 20 µM. Also, the MCC at 72 h in [9] is above 4 µM.
In the case of `CC(=O)N(CCc1cn(C)c2ccccc12)Cc1ccc2ccccc2c1`, the concentration giving a half-maximal response (EC50) in data set [1] and in data set [2] was above 4 µM in each case. Besides, the MCC at 72 h in [9] was 20 µM.
In the case of `CC(=O)N(CCc1cn(C)c2ccccc12)Cc1cccc2ccccc12`, the EC50 in data set [1] and in data set [2] was above 20 µM in each case. Further, in [9], the MCC at 72 h is 100 µM.
Regarding `CC(=O)N(CCc1cn(C)c2ccccc12)c1cccc2ccccc12`, the EC50 in [1] and in data set [2] was above 20 µM throughout. The MCC at 72 h in data set [9] came to 100 µM.
Take `CC(=O)N(CCc1cn(C)c2ccccc12)Cc1ccc(-c2ccccc2)cc1`: the EC50 in [1] and in [2] was above 20 µM throughout. Further, the MCC at 72 h in data set [9] was found to be 100 µM.
On to `Cn1cc(CCNc2ccc3ccccc3c2)c2ccccc21`, for which the EC50 is above 100 µM in data set [1]; above 100 µM in data set [2]; 76 µM in data set [4]; 100 µM in data set [5]; above 100 µM in [6]; above 100 µM in data set [7]. Further, in [8], the EC50 is above 100 µM. For the same compound, the CC50 in [3] worked out at 41 µM. Further, the MCC at 72 h in data set [9] is above 100 µM.
On to `COC(=O)c1ccc(CNCCc2cn(Cc3ccc(-c4ccccc4)cc3)c3ccccc23)cc1`, for which the EC50 is above 4 µM in data set [2]; above 4 µM in [10]; above 4 µM in [4]; above 4 µM in data set [5]; above 100 µM in data set [6]; above 100 µM in [7]. Further, the EC50 in data set [8] was above 100 µM. In addition, in data set [3], the CC50 is 7.3 µM. Further, the MCC at 72 h in [9] was 20 µM.
Regarding `CC(=O)N(CCc1cn(C)c2ccccc12)c1ccc2ccccc2c1`, the EC50 in data set [1] and in [2] was above 4 µM each time. Also, the MCC at 72 h in [9] worked out at 20 µM.
As to `CCCn1cc(CNCCc2ccc(-c3ccccc3)cc2)c2ccccc21`, the EC50 is above 0.8 µM in [1]; above 0.8 µM in [2]; above 0.16 µM in [5]; above 100 µM in data set [6]; above 100 µM in data set [7]; above 100 µM in data set [8]. The CC50 in data set [3] came to 1.7 µM. Moreover, the MCC at 72 h in [9] was 4 µM.
On to `Cn1cc(CCN(CCc2ccc(-c3ccccc3)cc2)C(=O)C2CCCCC2)c2ccccc21`, for which the EC50 in [1] and in data set [2] was above 4 µM each time. For the same compound, in [9], the MCC at 72 h amounted to 20 µM.
Turning to `CC(=O)N(CCc1ccc(-c2ccccc2)cc1)CCc1cn(C)c2ccccc12`, the EC50 in [1] was 2.5 to 3.6 µM; in data set [2], 1.7 to 3.1 µM; in [10], 2.1 µM; in data set [5] it was above 4 µM; in [6], above 100 µM; in data set [7], above 100 µM. Also, the EC50 in data set [8] was above 100 µM. The CC50 in data set [3] is 31 to 39 µM. Moreover, the MCC at 72 h in data set [9] was in the range of 20 to 35 µM.
As for `Cn1cc(CCN(CCc2ccc(-c3ccccc3)cc2)C(=O)c2ccccc2)c2ccccc21`, the EC50 in data set [1] and in [2] was 20 µM in each case. Besides, the MCC at 72 h in [9] is above 100 µM.
On to `Cn1cc(CCN(CCc2ccc(-c3ccccc3)cc2)C(=O)CCN2CCOCC2)c2ccccc21`, for which the EC50 in data set [1] and in [2] was above 4 µM in each case. For the same compound, in data set [9], the MCC at 72 h is 20 µM.
As to `CCCn1cc(C(=O)c2ccc(Cl)cc2)c2ccccc21`, the EC50 in [1], in data set [2], in [5], in data set [6], in data set [7] and in data set [8] was above 100 µM each time. Moreover, the CC50 in data set [3] is above 100 µM. In addition, the MCC at 72 h in [9] is above 100 µM.
In the case of `CCCn1cc(CN2CCCCC2)c2cc(NC(=O)c3ccccc3)ccc21`, the EC50 in data set [1] was above 20 µM; in [2], above 20 µM; in [5] it was above 20 µM; in data set [6], above 100 µM; in data set [7], above 100 µM; in [8] it was above 100 µM. Further, the CC50 in data set [3] was found to be 31 µM. For the same compound, the MCC at 72 h in data set [9] was determined as 100 µM.
Turning to `CCCn1cc(CN2CCCCC2)c2cc(CNc3ccc(Cl)cc3)ccc21`, the EC50 in [1] was above 4 µM; in data set [2] it was above 4 µM; in data set [5] it was above 4 µM; in [6] it was above 20 µM; in [7], above 20 µM; in data set [8] it was above 20 µM. Moreover, the CC50 in data set [3] was 15 µM. The MCC at 72 h in data set [9] is 20 µM.
Turning to `c1ccc(-c2ccc(Cn3cc(CN4CCCCC4)c4ccccc43)cc2)cc1`, the EC50 in data set [1] is above 4 µM; in [2], above 4 µM; in data set [5], above 4 µM; in data set [6], above 20 µM; in data set [7], above 20 µM; in data set [8], above 20 µM. Besides, in [3], the CC50 was found to be 6.9 µM. In data set [9], the MCC at 72 h is 20 µM.
Regarding `Cn1cc(CCN(CCc2ccc(-c3ccccc3)cc2)C(=O)OC(C)(C)C)c2ccccc21`, the EC50 in data set [1] and in data set [2] was above 4 µM each time. The MCC at 72 h in [9] amounted to 20 µM.
`CC(=O)N(CCc1cn(C)c2ccccc12)Cc1ccc(Oc2ccccc2)cc1`: the EC50 in [1] and in [2] was above 4 µM in each case. Further, the MCC at 72 h in data set [9] came to 20 µM.
Consider `CCCn1cc(CN2CCCCC2)c2ccccc21`, for which the EC50 in [1] was above 100 µM; in data set [2] it was above 100 µM; in [4], above 4 µM; in data set [5] it was above 4 µM; in data set [6] it was above 100 µM; in [7], above 100 µM. The EC50 in data set [8] is above 100 µM. The CC50 in data set [3] was above 100 µM. The MCC at 72 h in data set [9] was above 100 µM.
Turning to `CCCn1cc(CNCCc2ccc(-c3ccccc3)cc2)c2cc(CNc3ccc(Cl)cc3)ccc21`, the EC50 in data set [1], in data set [2], in data set [5], in [6], in data set [7] and in data set [8] was above 4 µM each time. In addition, in data set [3], the CC50 turned out to be 9.7 µM. For the same compound, the MCC at 72 h in data set [9] was 20 µM.
With `Nc1nc2c(ncn2COCCO)c(=O)[nH]1` [ACYCLOVIR], the CC50 at 72 h in data set [3] fell in the range of 191 to 224 µM. For the same compound, the MCC at 72 h in data set [9] is 250 to 440 µM.
With `O=c1[nH]c(=O)n([C@H]2C[C@H](O)[C@@H](CO)O2)cc1/C=C/Br` [BRIVUDINE], the EC50 in data set [1] was 0.019 to 0.035 µM; in data set [2], 33 to 143 µM; in [8] it was 96 µM. The CC50 at 72 h in data set [3] fell in the range of 160 to 300 µM. Moreover, in [9], the MCC at 72 h lay in the range of 250 to 300 µM.
`Nc1ccn(C[C@@H](CO)OCP(=O)(O)O)c(=O)n1` [CIDOFOVIR]: the half-maximal effective concentration (EC50) in data set [6] turned out to be 0.4 µM; in data set [8] it was 0.7 µM. Also, in data set [9], the MCC at 72 h is above 250 µM.
With `Nc1nc(O)c2ncn(COC(CO)CO)c2n1` [GANCICLOVIR], the MCC at 72 h in [9] is above 100 µM.
